# Measurements from different studies.
# Each line is one published result; the experiments were not run side by side.
# Cell line: A549
# Read-out: cell growth or viability
SMILES,assay,conditions,IC50
O=C(C=Cc1ccccc1)Nc1cc(-c2ccnc(N3CCOCC3)c2)ccn1,MTT,72 h,0.444 µM
O=C(O)c1ccc2c(c1)nc(Nc1cccc(Cl)c1)c1ccncc12,crystal violet,48 h,10.5 µM
COc1cccc2c1C(=O)c1c(O)c3c(c(O)c1C2=O)C[C@@](O)(C(=O)CO)C[C@@H]3O[C@H]1C[C@H](N)[C@H](O)[C@H](C)O1,MTT,72 h,2.7 µM
C#Cc1cccc(Nc2ncnc3cc(OCCOC)c(OCCOC)cc23)c1,MTT,72 h,25.6 µM
C[C@H](CCC(=O)O)[C@H]1CC[C@H]2[C@@H]3CC[C@@H]4C[C@H](O)CC[C@]4(C)[C@H]3CC[C@]12C,MTT,72 h,70 µM
Cc1nc(Nc2ccc3c(c2)/C(=C/c2ccccc2)C(=O)N3Cc2ccccc2)c2ccccc2n1,MTT,,44.7 µM
Cc1ncc(CN2CCN(Cc3ccccn3)CC2)c2cc(C(=O)c3ccc4c(c3)OCCO4)oc12,MTT,72 h,57.2 µM
C=CC(=O)N1CCN(c2nc(=O)n(-c3c(C)ccnc3C(C)C)c3nc(-c4c(O)cccc4F)c(F)cc23)[C@@H](C)C1,ATP luminescence,,> 10 µM
Cc1nc(Nc2ccc3c(c2)/C(=C/c2ccccc2Cl)C(=O)N3)c2ccccc2n1,MTT,,5.67 µM
Cc1ccc2c(-c3cc4c(CNCc5cccnc5)cnc(C)c4o3)cc(=O)oc2c1C,MTT,72 h,36.4 µM
Cc1nc(N(C)c2ccc3c(c2)/C(=C/c2ccccc2Cl)C(=O)N3C)c2ccccc2n1,MTT,,7.68 µM
C=C(F)C(=O)N1CCN(c2nc(OC[C@@H]3CCCN3C)nc3c2CCN(c2cccc4cccc(Cl)c24)C3)C[C@@H]1CC#N,ATP luminescence,,2.17 µM
COc1cc2ncnc(Nc3ccc4c(c3)/C(=C/c3cccc(Cl)c3)C(=O)N4C)c2cc1OC,MTT,,9.19 µM
C=CC(=O)Nc1cc(Nc2nccc(-c3cn(C)c4ccccc34)n2)c(OC)cc1N(C)CCN(C)C,MTT,72 h,28.2 µM
